According to ChEMBL document CHEMBL1127292, “Inhibition of myeloperoxidase release from rat polymorphonuclear leukocytes by a series of azachalcone derivatives” (J Med Chem, 1994):

Legend:
Rattus norvegicus [1] = species: Rattus norvegicus; experiment: Ability to inhibit N-formyl-methionyl-leucyl-phenylalanine (fMLP)-stimulated release of myeloperoxidase (MPO) from rat polymorphonuclear leukocytes (PMN).; format: functional
Summary of the method: (§1)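 Peritoneal PMN were taken from Harlan Sprague-Dawley rats (150-250 g), with >90% viability by trypan blue and >90% PMN by Wright-Giemsa stain. Cells in suspension (2 × 10^7 cells/mL) were stimulated with 0.1 μM fMLP for 30 min at 37 °C in the presence of test agent. MPO in the supernatant was measured by MPO-catalyzed oxidation of o-dianisidine.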

Rattus norvegicus [2] = species: Rattus norvegicus; experiment: Tested for ability at 50 uM to inhibit N-formyl-methionyl-leucyl-phenylalanine (fMLP) stimulated release of Myeloperoxidase (MPO) from rat polymorphonuclear leukocytes (PMN); format: functional; summary of the method: as §1

Row | SMILES | IC50 (Rattus norvegicus [1]) | inhibition at 50 µM (Rattus norvegicus [2])
1 | O=C1c2ccccc2-c2ccc(-c3cccnc3)cc21 | > 100 µM | 
2 | COc1cc(C(=O)/C=C(\C)c2ccncc2)cc(OC)c1OC | > 100 µM | 
3 | O=C(/C=C/c1ccncc1)c1ccco1 | 50 µM | 
4 | O=C(c1ccccc1)c1ccccc1-c1cccnc1 | > 100 µM | 
5 | COc1cc(C(=O)/C=C/c2cc[n+](C)cc2)cc(OC)c1OC | > 50 µM | 
6 | CC(C)(C)c1ccc(C(=O)/C=C/c2ccncc2)cc1 | 47 µM | 
7 | CO/N=C(\C=C\c1ccncc1)c1cc(OC)c(OC)c(OC)c1 | > 100 µM | 
8 | O=C(c1ccccc1)c1cccc(-c2cccnc2)c1 | > 100 µM | 
9 | O=C(c1ccccc1)c1ccc2ncccc2c1 | > 100 µM | 
10 | O=C(/C=C/c1ccncc1)c1ccc(Cl)cc1 | 60 µM | 
11 | O=C(/C=C/c1ccncc1)c1cccc(Cl)c1 | 69 µM | 
12 | O=C(c1ccccc1)c1ccc(-c2cccnc2)cc1 | > 100 µM | 
13 | O=c1cc(-c2cccnc2)oc2ccccc12 | > 100 µM | 
14 | COc1cc(/C=C\C(=O)c2ccncc2)cc(OC)c1OC |  | 28%
15 | COc1cc(C(=O)CCc2ccncc2)cc(OC)c1OC | > 100 µM | 
16 | COc1cc(C(O)/C=C/c2ccncc2)cc(OC)c1OC (stereo not drawn) | > 100 µM | 
17 | O=C(/C=C/c1ccncc1)c1ccc(C(F)(F)F)cc1 | 204 µM | 
18 | O=C1c2ccccc2-c2cccc(-c3cccnc3)c21 | > 100 µM | 
19 | C(=C\c1noc2ccccc12)/c1ccncc1 | > 100 µM | 
20 | N#Cc1cccc(C(=O)/C=C/c2ccncc2)c1 | 85 µM | 
21 | O=C(/C=C/c1ccncc1)c1ccccc1 | 49 µM | 
22 | COc1cc(C(=O)/C(C)=C/c2ccncc2)cc(OC)c1OC | > 100 µM | 
23 | N#Cc1ccc(C(=O)/C=C/c2ccncc2)cc1 | 123 µM | 

Further lines, with some results ahead:

Row | IC50 (Rattus norvegicus [1]) | SMILES | inhibition at 50 µM (Rattus norvegicus [2])
24 | 18 µM | COc1cc(C(=O)/C=C/c2ccccn2)cc(OC)c1OC | 
25 | 30 µM | COc1cc(C(=O)/C=C/c2cccnc2)cc(OC)c1OC | 
26 | 39 µM | Cc1cccc(C(=O)/C=C/c2ccncc2)c1 | 
27 | 7 µM | COc1cc(C(=O)/C=C/c2ccncc2)cc(OC)c1OC | 
28 | 19 µM | CN(C)c1cccc(C(=O)/C=C/c2ccncc2)c1 | 
29 | 11 µM | CN(C)c1ccc(C(=O)/C=C/c2ccncc2)cc1 | 
30 | 41 µM | O=C(/C=C/c1ccncc1)c1cccc(C(F)(F)F)c1 | 
31 | 16 µM | O=C(C#Cc1ccncc1)c1ccccc1 | 
32 | 33 µM | CSc1ccc(C(=O)/C=C/c2ccncc2)cc1 | 
33 | 30 µM | O=C(/C=C/c1ccncc1)c1cccs1 | 
